Data: ChEMBL document CHEMBL1121731, “Synthesis and neuroleptic activity of benzamides. Cis-N-(1-benzyl-2-methylpyrrolidin-3-yl)-5-chloro-2-methoxy-4-(methylamino)benzamide and related compounds” (1981)

Columns and labels:
Type in all cases: functional
Rattus norvegicus [1] = assay: Subcutaneous dose to inhibit apomorphine-induced stereotyped behavior in 50% of rats
Procedure, shortened: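 Test drugs given subcutaneously to rats; 30 min later apomorphine 1.25 mg/kg i.v. Inhibition scored positive unless both gnawing and licking were seen during 20 min after apomorphine. ED50 estimated by Litchfield–Wilcoxon or graphical method, 6–12 rats per dose.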

Rattus norvegicus [2] = species on record: Rattus norvegicus; assay: Effective dose to induce catalepsy in 50% of the rats
[3] = Ratio of ED50 for inhibition of catalepsy induction to stereotypy induction
Rattus norvegicus [4] = species on record: Rattus norvegicus; assay: The inhibitory effect on the continuous avoidance was expressed as the dose to increase the number of electroshocks by 60% of the rats
Procedure, shortened: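 Modified Sidman continuous avoidance schedule in rats; shock-shock interval 5 s, response-shock interval 25 s; only rats receiving fewer than 19 shocks/h used. Drugs given subcutaneously; effect expressed as dose raising electroshocks by 60 (1 shock/min) between 1 and 2 h post-dose.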

Rattus norvegicus [5] = species on record: Rattus norvegicus; assay: Effective dose to induce catalepsy in 50% of the rats (95% confidence limits included in parentheses)
[6] = Rattus norvegicus, sc, read-out: ED50

Row | Structure (SMILES) | ED50 (Rattus norvegicus [1]; [6]) | also measured
1 | COc1cc(N)c(Cl)cc1C(=O)NCCN(Cc1ccccc1)Cc1ccccc1 | > 30 mg/kg | –
2 | CCN(CCNC(=O)c1cc(Cl)c(N)cc1OC)Cc1ccccc1 | 0.31 mg/kg | –
3 | COc1cc(N(C)C(C)=O)c(Cl)cc1C(=O)NC1CCN(Cc2ccccc2)C1 (configuration not stated) | > 30 mg/kg | –
4 | CCNS(=O)(=O)c1ccc(OC)c(C(=O)NCCN(C)Cc2ccccc2)c1 | > 30 mg/kg | –
5 | CNc1cc(OC)c(C(=O)NC2CCN(Cc3ccccc3)C2C)cc1Cl (trans isomer) [NEMONAPRIDE] | – | ED50 (Rattus norvegicus [1]): 0.057 mg/kg
6 | CCN(CCNC(=O)c1cc(Cl)c(N)cc1OC)Cc1cccc(OC)c1 | 1 mg/kg | –
7 | CCN(CCNC(=O)c1cc(Cl)c(N)cc1OC)Cc1ccc(Cl)cc1 | 0.24 mg/kg | –
8 | CNc1cc(OC)c(C(=O)NCC2CCC(C)N2Cc2ccccc2)cc1Cl.Cl (configuration not stated) | 0.35 mg/kg | ED50 (Rattus norvegicus [2]): 13.5 mg/kg; Ratio [3]: 39; ED50 (Rattus norvegicus [4]): 0.11 mg/kg
9 | CCCCN(CCNC(=O)c1cc(Cl)c(N)cc1OC)Cc1ccc(Cl)cc1 | 20 mg/kg | –
10 | COc1ccc(OC)c(C(=O)NCCN(C)Cc2ccccc2)c1.Cl | 3 mg/kg | –
11 | COc1cc(NC=O)c(Cl)cc1C(=O)NC1CCN(Cc2ccccc2)C1 (configuration not stated) | 0.6 mg/kg | –
12 | CCN1CCC(NC(=O)c2cc(Cl)c(NC)cc2OC)C1 (configuration not stated) | 10 mg/kg | –
13 | CCNCCNC(=O)c1cc(Cl)c(N)cc1OC [MONODEETHYLATED-MCP] | > 30 mg/kg | –
14 | CNc1cc(OC)c(C(=O)NC2CCN(Cc3ccccc3)C2C)cc1Cl (cis isomer) [NEMONAPRIDE] | – | ED50 (Rattus norvegicus [4]): 0.0034 mg/kg; ED50 (Rattus norvegicus [5]): 0.5 mg/kg; ED50 (Rattus norvegicus [1]): 0.0076 mg/kg
15 | CCN(CCNC(=O)c1cc(Cl)c(N)cc1OC)Cc1cccc(Cl)c1 | 0.58 mg/kg | –
16 | CCN(CCNC(=O)c1cc(Cl)c(N)cc1OC)Cc1ccccn1 | 30 mg/kg | –
17 | CNc1cc(OC)c(C(=O)NCCN(C)Cc2ccccc2)cc1Cl.Cl | 0.21 mg/kg | ED50 (Rattus norvegicus [2]): 16.5 mg/kg; Ratio [3]: 79; ED50 (Rattus norvegicus [4]): 0.041 mg/kg
18 | COc1cc(N)c(Cl)cc1C(=O)NCCN(C)Cc1ccccc1C | 2 mg/kg | –
19 | COc1cc(N)c(Cl)cc1C(=O)NCCN(Cc1ccccc1)C(C)(C)C | > 30 mg/kg | –
20 | CNc1cc(OC)c(C(=O)NC2CCN(Cc3ccccc3)C2)cc1Cl (configuration not stated) | 0.016 mg/kg | ED50 (Rattus norvegicus [2]): 1.6 mg/kg; Ratio [3]: 100; ED50 (Rattus norvegicus [4]): 0.008 mg/kg

Row | Structure (SMILES) | ED50 (Rattus norvegicus [1]; [6]) | also measured
21 | CCN1CCCC1CNC(=O)c1cc(S(=O)(=O)CC)ccc1OC (configuration not stated) [SULTOPRIDE] | 18 mg/kg | –
22 | COc1cc(N(C)C)c(Cl)cc1C(=O)NC1CCN(Cc2ccccc2)C1 (configuration not stated) | 0.12 mg/kg | –
23 | CCN(CCNC(=O)c1cc(Cl)c(N)cc1OC)Cc1ccc(Cl)cc1Cl | 10 mg/kg | –
24 | COc1cc(N(C)C(=O)C(F)(F)F)c(Cl)cc1C(=O)NC1CCN(Cc2ccccc2)C1 (configuration not stated) | 0.3 mg/kg | –
25 | CCN1C(CNC(=O)c2cc(Cl)c(NC)cc2OC)CCC1c1ccccc1 (configuration not stated) | > 30 mg/kg | –
26 | COc1cc(N)c(Cl)cc1C(=O)NCC1CCCN1Cc1ccccc1 (configuration not stated) | 1.1 mg/kg | –
27 | COc1cc(N(C)C)c(Cl)cc1C(=O)NCC1CCCN1C1CCCCC1.O=C(O)C(=O)O (configuration not stated) | > 30 mg/kg | –
28 | COc1cc(N)c(Cl)cc1C(=O)NCCN(C)CC1CCCCC1 | 3 mg/kg | –
29 | COc1cc(N)c(Cl)cc1C(=O)NCCN(C)C(C)c1ccccc1 (configuration not stated) | 1 mg/kg | –
30 | COc1cc(NCc2ccccc2)c(Cl)cc1C(=O)NC1CCN(Cc2ccccc2)C1 (configuration not stated) | > 30 mg/kg | –
31 | CCN(CCNC(=O)c1cc(Cl)c(N)cc1OC)Cc1ccc(F)cc1 | 0.2 mg/kg | –
32 | O=C(CCCN1CCC(O)(c2ccc(Cl)cc2)CC1)c1ccc(F)cc1 [HALOPERIDOL] | 0.095 mg/kg | ED50 (Rattus norvegicus [2]): 1 mg/kg; Ratio [3]: 11; ED50 (Rattus norvegicus [4]): 0.021 mg/kg
33 | CCNc1cc(OC)c(C(=O)NC2CCN(Cc3ccccc3)C2)cc1Cl (configuration not stated) | 0.1 mg/kg | –
34 | CCN(CC)CCNC(=O)c1cc(Cl)c(N)cc1OC [METOCLOPRAMIDE] | 3.1 mg/kg | ED50 (Rattus norvegicus [2]): 26 mg/kg; Ratio [3]: 8.4; ED50 (Rattus norvegicus [4]): 2.6 mg/kg
35 | CCN(CCNC(=O)c1cc(Cl)c(N)cc1OC)Cc1ccco1 | 3 mg/kg | –
36 | COc1ccc(S(C)(=O)=O)cc1C(=O)NCCN(C)Cc1ccccc1 | 3 mg/kg | –
37 | CCN1CCCC1CNC(=O)c1cc(S(N)(=O)=O)ccc1OC (configuration not stated) [SULPIRIDE] | > 100 mg/kg | –
38 | CNc1cc(OC)c(C(=O)NCC2CCCN2Cc2ccccc2)cc1Cl.Cl (configuration not stated) | 0.94 mg/kg | –
39 | CCN(CCNC(=O)c1cc(Cl)c(N)cc1OC)Cc1ccccc1OC | 10 mg/kg | –
40 | CCCNc1cc(OC)c(C(=O)NC2CCN(Cc3ccccc3)C2)cc1Cl (configuration not stated) | 17 mg/kg | –

Row | Structure (SMILES) | ED50 (Rattus norvegicus [1]; [6]) | also measured
41 | CCN(CCNC(=O)c1cc(Cl)c(N)cc1OC)Cc1ccc(OC)cc1 | 0.2 mg/kg | –
42 | COc1cc(C(=O)NCCN(C)Cc2ccccc2)cc(OC)c1OC | > 30 mg/kg | –
43 | COc1cc(N(C)C)c(Cl)cc1C(=O)NCCN(C)Cc1ccccc1 | 0.54 mg/kg | –
44 | COc1cc(N)c(Cl)cc1C(=O)NC1CCN(C2CCCCC2)C1 (configuration not stated) | 1.8 mg/kg | –
45 | COc1cc(N2CCCC2)c(Cl)cc1C(=O)NC1CCN(Cc2ccccc2)C1 (configuration not stated) | 0.6 mg/kg | –
46 | CCN1CCCC1CNC(=O)c1cc(Cl)c(N)cc1OC (configuration not stated) | > 30 mg/kg | –
47 | COc1cc(N)c(Cl)cc1C(=O)NCCN(C)Cc1ccccc1 | 0.38 mg/kg | –
48 | COc1cc(N)c(Cl)cc1C(=O)NC1CCN(Cc2ccccc2)C1 (configuration not stated) | 0.17 mg/kg | –
49 | COc1cc(NC(C)=O)c(Cl)cc1C(=O)NC1CCN(Cc2ccccc2)C1 (configuration not stated) | 1.8 mg/kg | –
50 | COc1cc(N)c(Cl)cc1C(=O)NCCN(Cc1ccc(Cl)cc1)C(C)C | 3 mg/kg | –
51 | CNc1cc(OC)c(C(=O)NC2CCN(Cc3ccccc3)C2C)cc1Cl (cis isomer) | – | Ratio [3]: 66
52 | CCN(CCNC(=O)c1cc(Cl)c(N)cc1OC)Cc1ccccc1Cl | 10 mg/kg | –
53 | COc1ccc(S(N)(=O)=O)cc1C(=O)NCCN(C)Cc1ccccc1 | > 30 mg/kg | –
54 | CN(CCNC(=O)c1ccc(F)cc1)Cc1ccccc1.Cl | > 30 mg/kg | –
55 | CCC1c2ccccc2CN1CNC(=O)c1cc(Cl)c(N)cc1OC (configuration not stated) | 1 mg/kg | –
56 | COc1cc(N)c(Cl)cc1C(=O)NCC1CCC(C)N1Cc1ccccc1 (configuration not stated) | 0.67 mg/kg | –
57 | COc1ccc(Cl)cc1C(=O)NCCN(C)Cc1ccccc1.Cl | 3 mg/kg | –
58 | COc1cc(N)c(Cl)cc1C(=O)NCCN(C)Cc1ccccc1C(F)(F)F | 30 mg/kg | –
59 | CCCN(CCNC(=O)c1cc(Cl)c(N)cc1OC)Cc1ccc(Cl)cc1 | 3 mg/kg | –
60 | COc1cc(N(C)C)c(Cl)cc1C(=O)NC1CCN(C2CCCCC2)C1 (configuration not stated) | 1 mg/kg | –
